Data taken from PubChem BioAssay AID522 (The Scripps Research Institute Molecular Screening Center, 2006).
Hit rate of the full screen: of about 65,000 compounds, about 1,200 (1.8%) were called active. Many of the other results were omitted from the sample, so actives are more common in it than they were. Values without a mark were called inactive.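 The calls were made as follows: active = activation above the mean activation of all tested compounds plus 3 SD (cut at about 50% in these data); inactive = the rest.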

Molecular target: Steroidogenic factor 1 (Homo sapiens) (UniProt Q13285)
Sequence (Q13285 whole entry, looked up, the tested form may be a part): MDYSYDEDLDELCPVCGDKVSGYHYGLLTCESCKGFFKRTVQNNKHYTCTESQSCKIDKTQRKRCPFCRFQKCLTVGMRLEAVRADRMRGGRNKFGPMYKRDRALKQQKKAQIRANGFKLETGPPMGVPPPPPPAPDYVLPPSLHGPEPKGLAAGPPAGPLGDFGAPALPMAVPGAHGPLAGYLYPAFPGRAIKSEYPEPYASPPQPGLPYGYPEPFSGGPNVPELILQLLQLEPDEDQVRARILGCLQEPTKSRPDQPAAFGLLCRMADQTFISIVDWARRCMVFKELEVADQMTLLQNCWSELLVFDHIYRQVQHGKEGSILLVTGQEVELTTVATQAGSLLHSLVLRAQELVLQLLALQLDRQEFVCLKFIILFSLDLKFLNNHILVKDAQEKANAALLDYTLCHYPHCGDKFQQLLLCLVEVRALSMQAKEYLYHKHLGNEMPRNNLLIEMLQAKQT
Assay: activators of human SF-1, primary screen, cell-based, CHO-K1, Gal4-SF-1 LBD, luciferase luminescence (AID 522)
Details: CHO-K1 Gal4-SF-1 LBD luciferase reporter; at 10 µM; stronger effect = higher value; % increase over DMSO SF-1-specific signal
Summary of the method: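 Test system: transient Gal4-SF-1 LBD reporter, CHO-K1; Amount: 4,000 CHO-K1 cells per well; Doses: 10 µM only; Timing: compound exposure 20 h at 37 °C; Signal: luciferase light emission; Read-out basis: percent activation relative to DMSO median and mock-transfected background; Control set: DMSO negative control and −SF1 background wells; Replicates: one test per compound.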

Point of comparison: `CCCCCNC(=O)Cc1ccc(OC)cc1`, activation -9.8%. Against it:
- O=c1cc(Cn2nnc(-c3ccc(Cl)cc3)n2)nc2sccn12 — higher, -5.8%
- COc1ccccc1N1CCN(C(=O)Cn2nnc(-c3cccs3)n2)CC1 — higher, 5%
- O=S(=O)(NCC1CCCO1)c1ccc2ccccc2c1 (stereo not given) — lower, -16.7%
- O=C(c1cccnc1NCc1ccccc1)N1CCOCC1 — higher, -2.1%
- CCOC(=O)c1sc(/N=C/Nc2nc(C)c(C(=O)OCC)s2)nc1C — higher, -2%
- COc1ccc(CCN(C)C(=O)C2CCCN(Cc3ccc(OC)c(OC)c3)C2)cc1OC (stereo not given) — higher, 5.8%
- Cc1ccccc1-c1nnn(CC(=O)c2ccc(S(=O)(=O)N3CCCC3)cc2)n1 — lower, -10.4%
- O=C(Cn1nnc(-c2ccccc2)n1)NCc1ccccc1 — higher, 8.3%
- CN(C(=O)COc1ccccc1)c1nnc(-c2ccncc2)s1 — higher, -6.7%
- CN(C(=O)c1ccno1)c1nnc(-c2cccnc2)s1 — lower, -11.5%
- COc1cc2cc(CN(CCN3CCCC3)C(=O)Nc3ccccc3Cl)c(=O)[nH]c2cc1OC — higher, -8.6%
- COc1cc(-c2nc(-c3ccncc3)no2)cc(OC)c1OC — higher, -2.5%
- COc1ccc(-c2nc(-c3ccccc3)no2)c(OC)c1 — lower, -82.9%
- COCCOC(=O)C1=C(C)Nc2nc(C)nn2C1c1ccccc1 (stereo not given) — higher, 4.8%
- O=C(O)CSCNC(=O)CC12CC3CC(CC(C3)C1)C2 — higher, -5.6%
- Cc1ccc(S(=O)(=O)Nc2ccc3ncccc3c2)cc1 — lower, -16.8%
- COc1cc(NS(=O)(=O)c2ccccc2)ccc1-n1nc(C)cc1C — lower, -10.6%
- COc1cc(C2C(C#N)=C(C)NC3=C2C(=O)CC(C)(C)C3)ccc1O (stereo not given) — higher, 1.5%
- Cc1ccc(Cn2ccc(NC(=O)C3C4CCC(C4)C3C(=O)O)n2)cc1 (stereo not given) — higher, 3.1%
- CCc1nnc(NC(=O)C2CCCN2S(=O)(=O)c2ccccc2)s1 (stereo not given) — higher, -4.2%
- CCOc1ccc(-c2nnc(-c3ccco3)o2)cc1 — lower, -48%
- CCCOc1cccc(C(=O)Nc2nnn(CCC)n2)c1 — higher, 26.3%
- COc1ccc(CC(=O)Nc2ccc(-c3nnc(-c4ccc(C)cc4)o3)cc2)cc1 — lower, -47.6%
- CCCCOc1ccc(-c2nnc(-c3ccco3)o2)cc1 — higher, 23.6%
- CCOC(=O)c1[nH]c2ccc(OC)cc2c1NC(=O)CCN1CCN(Cc2ccccc2)CC1 — higher, -7.7%
- COc1cccc(-n2cc3c(c2-c2ccccc2)c(=O)n(C)c(=O)n3C)c1 — lower, -21.1%
- CCOC(=O)c1cn(CC(=O)Nc2ccc(C(C)C)cc2)nn1 — higher, 3.2%
- O=C(CN1CCN(C(=O)c2ccco2)CC1)Nc1ccc(Cl)c(C(F)(F)F)c1 — higher, 11.1%
- CCCC(=O)Nc1cccc(-c2cn3ccsc3n2)c1 — higher, 45.8%
- Cc1ccc(S(=O)(=O)NCc2cn3ccsc3n2)c(C)c1 — higher, -0.8%
- O=C(O)[C@@H]1CCCN1c1ncnc2sc3c(c12)CCC3 — lower, -13.4%
- CCOc1cc(C(=O)Nc2ncccn2)cc(OCC)c1OCC — higher, -1.3%
- O=C(Nc1ncccn1)c1cccs1 — higher, 18.9%
- Cc1ccccc1OCCC(=O)Nc1c(C)n(C)n(-c2ccccc2)c1=O — higher, 13.7%
- Cc1nnc(NC(=O)CCC(=O)N2CCC(C)CC2)s1 — higher, 0.2%
- Cc1ccc(S(=O)(=O)N2CCC(N3CCCCCC3)CC2)cc1 — higher, 10.8%
- CCN(CC)S(=O)(=O)c1cc(C(=O)Nc2ccccn2)ccc1C — higher, 49.3%
- Cc1nc2c(c(=O)n1Cc1ccco1)c1nc3ccccc3nc1n2Cc1ccccc1 — higher, -2.3%
- CC(C)NC(=O)CCCn1c(=S)[nH]c2cc3c(cc2c1=O)OCO3 — higher, 2.9%
- Cc1cccc(NC(=O)COc2ccccc2C)n1 — lower, -19.2%
- Cc1cccc(NC(=O)c2ccccc2NC(=O)C(C)(C)C)n1 — lower, -22.9%
- O=C(c1c(Cl)nc2sccn12)N1CCCc2ccccc21 — higher, 4.7%
- O=C(CCC(=O)N1CCN(S(=O)(=O)c2ccccc2)CC1)NC1CCCc2ccccc21 (stereo not given) — higher, -3.9%
- CS(=O)(=O)N1CCN(C(=O)Cc2ccccc2)CC1 — higher, 3.5%
- COc1ccccc1CNC(=O)CCn1c(=O)sc2ccccc21 — lower, -21.4%
- CS(=O)(=O)c1ccc2nc(NC(=O)CN3CCCCCC3)sc2c1 — higher, -3.6%
- COCCCNC(=O)Cn1cc(C(=O)C2CC2)c2ccccc21 — higher, 1.7%
- CCOc1ccccc1Nc1nnc(SCC(=O)Nc2cc(C)on2)s1 — lower, -12.5%
- C=CCNC(=O)c1ccc(C)c(Br)c1 — lower, -12.1%
- COc1ccc2c(c1)CCc1c(C(=O)N3CCc4ccccc4C3)noc1-2 — higher, 2.4%
- COc1ccc2c(c1)CCc1c(C(=O)Nc3c(C)n(C)n(-c4ccccc4)c3=O)noc1-2 — higher, -6%
- O=C(O)CCC(=O)N(Cc1ccco1)c1nc(-c2ccccc2)cs1 — higher, 9.9%
- CCc1nc(N2CCN(c3nc(C)cc(C)n3)CC2)c2oc3ccccc3c2n1 — higher, 12%
- CCSc1nc(C)nc2c1oc1ccccc12 — lower, -10.2%
- COc1ccc(N2CCN(C(=O)CSc3nnc4ncccn34)CC2)cc1 — higher, -2.5%
- CCc1nnc(NC(=O)CSc2nnc(COc3ccc(C#N)cc3)n2-c2ccccc2)s1 — higher, 0.6%
- O=C(COC(=O)c1ccccc1C(=O)c1ccccc1)c1ccco1 — higher, -2.1%
- O=C(OCC(=O)N1CCCC1)c1ccco1 — higher, 14.1%
- CCOC(=O)N1CCN(C(=O)C2CCN(S(C)(=O)=O)CC2)CC1 — higher, 10.2%
- CCOC(=O)c1sc(=S)n2c1[nH]c(=O)c1ccc(C(=O)OC)cc12 — higher, -7.4%
- CCOC(=O)c1cnc(SCC(=O)NCc2ccco2)nc1N — higher, 19.1%
- CCCCOc1ccc(NC(=O)CSCC(=O)OCC)cc1 — higher, -6.4%
- O=C(CSc1nnc(-c2c[nH]c3ccccc23)n1-c1ccc(F)cc1)NCc1ccco1 — higher, 15.7%
- Cc1nnc(SCCCn2c(N3CCCCC3)nc3c2c(=O)[nH]c(=O)n3C)s1 — lower, -12.6%
- COc1ccc(CCNC(=O)CSc2nc(C)nc3c2oc2ccccc23)cc1OC — higher, 27.4%
- Cc1cc(C)nc(N2CCN(c3ncnc4c3oc3ccccc34)CC2)n1 — higher, -8.8%
- Cn1c2c(c(=O)n(C)c1=O)C(c1ccc(O)cc1)Nc1ccccc1O2 (stereo not given) — higher, -0.7%
- CCOc1ccccc1NC(=O)Nc1cc(OC)ccc1OC — lower, -10%
- COc1ccc(C2C(C(=O)Nc3ccccc3OC)=C(C)Nc3nnnn32)c(OC)c1 (stereo not given) — higher, -6.7%
- COc1ccc(OC)c(C2N(c3ccccn3)C(=O)C3CCCN32)c1 (stereo not given) — lower, -12.3%
- O=C1C(=O)N(CCN2CCOCC2)C(c2ccccn2)/C1=C(/O)c1ccc(Cl)cc1 (stereo not given) — higher, -1.6%
- C=C(C)COc1ccc(-c2n[nH]c(C)c2-c2ccccc2OC)c(O)c1 — lower, -12.7%
- COc1cc(N=Cc2c(O)[nH]c3ccccc23)cc(OC)c1OC — higher, -0.5%
- COc1ccc(OC)c(N=Cc2c(O)[nH]c3ccccc23)c1 — higher, 0.1%
- CCOc1nc(-c2ccc(OC)cc2)ccc1-c1noc(-c2cc(OC)c(OC)c(OC)c2)n1 — higher, -8.3%
- Cc1ccc(N2C(=O)c3ccccc3C2(O)c2ncc[nH]2)cc1 (stereo not given) — higher, 6.2%
- COc1ccc(CNC(=O)C2CCN(S(=O)(=O)N3CCOCC3)CC2)cc1 — higher, 18.7%
- CCOC(=O)c1cc(C)sc1NC(=O)C1CCC1 — higher, 9.7%
- O=C(Oc1cccnc1)c1cc2ccccc2oc1=O — higher, -8.6%
- O=C(NCc1ccccn1)c1cc2ccccc2oc1=O — higher, 12.4%

`Clc1cccc(Cl)c1Cn1nnc(-c2cccs2)n1` was tested, and the activation was 50.8% (active).
For `CC(C)(C)NC(=O)Cn1nnc(-c2ccccc2Cl)n1`, the activation was 50% (active).
In the case of `CN(C(=O)c1ccccn1)c1nnc(-c2ccccn2)s1`, the activation is reported as 56.6% (active).
In the case of `COc1ccc(-c2noc(-c3cccc(OC)c3OC)n2)cc1OC`, the activation is reported as 100% (active).
`O=S(=O)(Nc1ccc2nc(-c3ccco3)[nH]c2c1)c1ccccc1` was tested, and the activation was 53.5% (active).
For `Cc1ccc(OCC(=O)Nc2ccc(-c3nnc(-c4ccco4)o3)cc2)cc1`, the activation was 65.5% (active).
In the case of `CCC(=O)Oc1cccc(C(=O)Nc2ccc(-c3nnc(-c4ccco4)o3)cc2)c1`, the activation is reported as 79.8% (active).
For `COc1ccc(-c2cn3ccsc3n2)cc1`, the activation was 53.3% (active).
For `Cn1c(=O)c(C(=O)Nc2ncccn2)c(O)c2ccccc21`, the activation was 64.2% (active).
For `Cc1cccc(NC(=O)c2ccc3ccccc3n2)n1`, the activation was 98.6% (active).
With `N#C/C=C1\Sc2ccccc2C(=O)N1CC(=O)N1CCN(S(=O)(=O)c2ccccc2)CC1` the activation was 53.6% (active).
In the case of `COc1ccc2c(c1)CCc1c(C(=O)N3CCCC3)noc1-2`, the activation is reported as 55.3% (active).
For `CCc1nc(Nc2ccc3nccnc3c2)c2oc3ccccc3c2n1`, the activation was 50.3% (active).
In the case of `CCN(CC)c1ccc(C(=O)OCC(=O)c2ccco2)cc1`, the activation is reported as 53.6% (active).
With `CCCCOc1ccc(-c2ncc(C(=O)OCC)c(N)n2)cc1` the activation was 49.8% (active).
`COc1ccccc1Nc1ncnc2c1oc1ccccc12` was tested, and the activation was 91.8% (active).
In the case of `COc1ccccc1NC(=O)c1ccc(C)s1`, the activation is reported as 50.1% (active).
For `COc1ccc(N=Cc2c(O)[nH]c3ccccc23)cc1OC`, the activation was 60.4% (active).
With `Nc1ncc(-c2cc3ccccc3oc2=O)s1` the activation was 79.3% (active).
